Test results reported in PMC8821119 (Clinical breast cancer, 2021).
“And” between values parts separate entries of the source, which are not always exact repeats. Identical values can stand only once.

What was measured:
[1] = test system: early stage ERα+ breast cancer patients; details: short-term MK0752 added to letrozole or tamoxifen, neo-adjuvant; cited from earlier work
[2] = test system: PKCα-overexpressing, Notch4-positive ER+ cells; details: reverses endocrine resistance; cited from earlier work
[3] = test system: HER2-enriched breast cancer; details: cited from earlier work
T47D:PKCα cells = test: Secondary mammosphere formation assay; assay type: cell-based; details: 7 days
In short: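 T47D cells electroporated with a PKCα plasmid; G418-resistant clone F2 was chosen for PKCα overexpression on Western blot and STR-authenticated as T47D. Secondary mammosphere cultures were treated with test compound (30 nM), alone or with a γ-secretase inhibitor (5 μM), at pilot-chosen concentrations. Mammospheres counted after 7 days; 3 independent experiments, mean ± standard deviation.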

plasma protein = details: cited from earlier work
Notch1 cleavage = details: cited from earlier work
[4] = test system: patients with ER+ metastatic breast cancer; parameters: species or system human; details: in vivo
[5] = test system: ER+ metastatic breast cancer; test: Phase Ib trial: clinical response; assay type: in vivo, human; details: RO4929097 with exemestane
clinical = details: human, in vivo

Q: With `O=C(O)CC[C@H]1CC[C@@](c2cc(F)ccc2F)(S(=O)(=O)c2ccc(Cl)cc2)CC1` [MK0752] as the compound, how does the “Ki67 expression in tumors” value [1] read?
A: significantly affected Ki67 expression

Q: And the Toxicity [1]?
A: no significant toxicity

Q: Which results are given for `O=S1(=O)N[C@@]2(CN1CC(F)(F)F)[C@@H]1CC[C@H]2Cc2ccc(/C=C/CN3CCC(C(F)(F)F)CC3)cc2C1` [MRK003]?
A: Tumor response and toxicity [2]: causes tumor regression without significant toxicity; Effect on tumor volume ([3]; MRK003 alone): virtually no effect on tumor volume; Tumor recurrence ([3]; MRK003 in combination with trastuzumab): abrogated tumor recurrence

Q: With `CC(C)(C(=O)NCC(F)(F)C(F)(F)F)C(=O)N[C@@H]1C(=O)Nc2ccccc2-c2ccccc21` [RO4929097] as the compound, how does the Mammosphere numbers (T47D:PKCα cells; RO4929097 alone (5 μM)) read?
A: significantly decreased mammosphere numbers

Q: And the Plasma protein binding (plasma protein)?
A: highly plasma protein-bound

Q: What about the “IC50s observed by the authors earlier” value (Notch1 cleavage) of the same compound?
A: nanomolar range

Q: And the IC50 (Notch1 cleavage; read-out: in vitro IC50 in cell-based assays for Notch1 cleavage)?
A: 5 nM

Q: What about the “Dose-Limiting Toxicity (DLT) observed” value [4] of the same compound?
A: Rash

Q: And the “Complete responses (CR)” value [5]?
A: No complete responses

Q: And the “Patients with stable disease for ≥ 6 months” value [5]?
A: Twenty

Q: What about the “Total clinical benefit rate (CR+PR+SD ≥ 6 months)” value [5] of the same compound?
A: 20%

Q: And the “Partial response (PR), number of patients” value ([5]; 14 evaluable patients)?
A: one

Q: And the “Progressive disease, number of patients” value ([5]; 14 evaluable patients)?
A: 7 and 6

Q: And the “Stable disease (SD), number of patients” value ([5]; 14 evaluable patients)?
A: 6 and 7

Q: And the “Estimated overall survival (OS) at 6 months” value ([5]; interval 60–100%)?
A: 79%

Q: And the “Drug levels six days after dosing” value (clinical)?
A: nearly unquantifiable levels

Q: And the AUC(0-t) (clinical; po, 20 mg)?
A: 4.55 µg·h/mL

Q: And the “Clearance mean (±st dev)” value (clinical; po, 20 mg)?
A: 2.3 (±1.5) L/hr

Q: And the Cmax (clinical; po, 20 mg)?
A: 0.266 µg/mL

Q: And the Tmax (clinical; po, 20 mg)?
A: 3 h

Q: What about the half-life (clinical; po, 20 mg) of the same compound?
A: 26 h

Q: And the AUC(0-t) (clinical; po, 30 mg)?
A: 7.71 µg·h/mL

Q: What about the “Clearance mean (±st dev)” value (clinical; po, 30 mg) of the same compound?
A: 2.1 (±0.3) L/hr

Q: What about the Cmax (clinical; po, 30 mg) of the same compound?
A: 1.05 µg/mL

Q: What about the Tmax (clinical; po, 30 mg) of the same compound?
A: 0.5 h

Q: And the half-life (clinical; po, 30 mg)?
A: 20.7 h

Q: What about the AUC(0-t) (clinical; po, 45 mg) of the same compound?
A: 10.4 µg·h/mL

Q: And the “Clearance mean (±st dev)” value (clinical; po, 45 mg)?
A: 2.8 (±2.2) L/hr

Q: And the Cmax (clinical; po, 45 mg)?
A: 1.11 µg/mL

Q: What about the “Tmax mean (range)” value (clinical; po, 45 mg) of the same compound?
A: 1.5 (1–2) hr

Q: And the half-life (clinical; po, 45 mg)?
A: 23.1 h

Q: And the AUC(0-t) (clinical; po, 90 mg)?
A: 21.1 µg·h/mL

Q: And the “Clearance mean (±st dev)” value (clinical; po, 90 mg)?
A: 2.8 L/h

Q: What about the Cmax (clinical; po, 90 mg) of the same compound?
A: 2.08 µg/mL

Q: And the Tmax (clinical; po, 90 mg)?
A: 4.3 h

Q: And the half-life (clinical; po, 90 mg)?
A: 13.6 h

Q: And the AUC(0-t) (clinical; po, 140 mg)?
A: 19.7 µg·h/mL

Q: And the “Clearance mean (±st dev)” value (clinical; po, 140 mg)?
A: 2.6 (±0.2) L/hr

Q: And the Cmax (clinical; po, 140 mg)?
A: 1.33 µg/mL

Q: What about the half-life (clinical; po, 140 mg) of the same compound?
A: 33.4 h

Q: Which Protein-bound (plasma protein) does the source give for `C=C1C[C@@H]2[C@H](CC[C@]3(C)C(=O)CC[C@@H]23)[C@@]2(C)C=CC(=O)C=C12` [exemestane, reference compound] here?
A: 90%

Q: For `C[C@]12CC[C@@H]3c4ccc(O)cc4C[C@@H](CCCCCCCCC[S+]([O-])CCCC(F)(F)C(F)(F)F)[C@H]3[C@@H]1CC[C@@H]2O` (some centres unmarked) [fulvestrant, reference compound], which “Mammosphere sensitivity to single agent” value (T47D:PKCα cells; fulvestrant alone (30 nM)) is on record?
A: partially sensitive
